Measurements collected from several papers.
Compare with care: the assays were run in different laboratories.
FABP1: Fatty acid-binding protein, liver (FABP1, Homo sapiens, UniProt P07148)
rep main protease: Replicase polyprotein 1ab, main protease (rep, Severe acute respiratory syndrome coronavirus 2, UniProt P0DTD1)
rep methyltransferase: Replicase polyprotein 1ab, methyltransferase (rep, Severe acute respiratory syndrome coronavirus 2, UniProt P0DTD1)

| SMILES | target | assay | conditions | quantity | value |
| --- | --- | --- | --- | --- | --- |
| NS(=O)(=O)C(F)(F)C(F)(F)C(F)(F)C(F)(F)C(F)(F)C(F)(F)C(F)(F)C(F)(F)F | FABP1 | ligand displacement, fluorescence |  | Kd | 5.87 µM |
| CC(=O)[C@@]1(O)CC[C@H]2[C@@H]3C[C@H](C)C4=CC(=O)C=C[C@]4(C)[C@@]3(F)[C@@H](O)C[C@@]21C | rep main protease | enzyme activity, inhibitor |  | IC50 | 60.6 µM |
| COc1cc2c(cc1OC)CN(CCc1ccc(NC(=O)c3cccc4c(=O)c5cccc(OC)c5[nH]c34)cc1)CC2 | Histamine H2 receptor (HRH2, Homo sapiens, UniProt P25021) | cell-free assay |  | Ki | 1.1 µM |
| O=c1c(O)c(-c2ccc(O)cc2)oc2c(O)c(O)cc(O)c12 | rep main protease | enzyme activity, inhibitor | with preincubation | IC50 | < 10 µM |
| CCOC(=O)c1ccc(OC(=O)CCCCCN=C(N)N)cc1 | Kallikrein-12 (Homo sapiens, UniProt Q9UKR0) | enzyme activity, inhibitor |  | IC50 | 0.0357 µM |
| CN1C(=O)/C(=N\Nc2ncc(-c3cc4ccccc4oc3=O)s2)c2cc(Cl)ccc21 | Alpha-glucosidase MAL12 (MAL12, Saccharomyces cerevisiae S288c, UniProt P53341) | enzyme activity, inhibitor, absorbance |  | IC50 | 112 µM |
| COc1ncc(-c2ccc3nccc(-c4ccnnc4)c3c2)cc1NS(=O)(=O)c1ccc(F)cc1F | rep methyltransferase | enzyme activity, inhibitor |  | IC50 | ~100 µM |
| O=C(O)c1cc(O)c(O)c(O)c1 | rep main protease | binding, MST |  | Kd | 3.95 µM |
| CC1(C)O[C@@H]2C[C@H]3[C@@H]4CCC5=CC(=O)C=C[C@]5(C)[C@H]4[C@@H](O)C[C@]3(C)[C@]2(C(=O)CO)O1 | rep main protease | enzyme activity, inhibitor |  | IC50 | 71.4 µM |
| CC1CC(c2ccc(S(N)(=O)=O)cc2)=NN1c1ccc(C#N)c(Cl)c1 (centres unmarked) | rep methyltransferase | enzyme activity, inhibitor |  | IC50 | > 100 µM |
| CCNS(=O)(=O)C(F)(F)C(F)(F)C(F)(F)C(F)(F)C(F)(F)C(F)(F)C(F)(F)C(F)(F)F | FABP1 | ligand displacement, fluorescence |  | Kd | 16.6 µM |
